The results in this text go back to ChEMBL document CHEMBL3596155, “Optimization of rhodanine scaffold for the development of protein-protein interaction inhibitors” (Bioorg Med Chem, 2015).

The source made the active and inactive calls. No cut-off for these calls is given here. Bounds are passed on as bounds.

The target in data set [1] is Human immunodeficiency virus type 1 integrase (Human immunodeficiency virus 1) (UniProt Q7ZJM1). The experiment in a line: Inhibition of HIV1 His6-tagged integrase assessed as inhibition of interaction with recombinant flag-tagged LEDGF/p75 at 100 uM incubated for 30 mins prior to substrate addition measured after 1 hr by AlphaScreen assay. The gist of the method:
(§1)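 AlphaScreen in 25 mM Tris-HCl pH 7.4, 150 mM NaCl, 1 mM MgCl2, 0.01% Tween-20 and 0.1% BSA. His6-integrase (300 nM final) was preincubated with compound for 30 min at 4°C. Flag-LEDGF/p75 (100 nM) was then added for 1 h at 4°C. Ni-chelate acceptor and anti-flag donor beads (20 μg/ml each) followed for 1 h at 30°C, protected from light. Acceptor emission was read.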

For data set [2], the target named is Human immunodeficiency virus type 1 integrase (Human immunodeficiency virus 1, UniProt Q7ZJM1). The experiment in a line: Inhibition of HIV1 His6-tagged integrase assessed as inhibition of interaction with recombinant flag-tagged LEDGF/p75 incubated for 30 mins prior to substrate addition measured after 1 hr by AlphaScreen assay. Put shortly: as §1
The test system of data set [3] is Human immunodeficiency virus. The experiment in a line: Antiviral activity against HIV 3B infected in human MT4 cells assessed as inhibition of virus-induced cytopathic effect by MTT assay. The following applies: Human immunodeficiency virus 1, 3B. In kind it is functional, organism-based. Put shortly: (§2)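 HIV(IIIB) stock titrated on MT-4 cells to set the CCID50. MT-4 cells were infected with 100-300 CCID50 in the presence of five-fold serial compound dilutions. Protection from virus-induced cytopathic effect was read spectrophotometrically as MTT reduction to formazan by viable cells. EC50 is the concentration giving 50% protection. CC50 was determined in parallel on cells.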

Data set [4] is described as follows: Selectivity index, ratio of CC50 for human MT4 cells to EC50 for HIV 3B. Format: toxicity, cell-based. Particulars: read-out: Ratio CC50/EC50. Put shortly: as §2

Human immunodeficiency virus type 1 integrase, sequence (Q7ZJM1 whole entry): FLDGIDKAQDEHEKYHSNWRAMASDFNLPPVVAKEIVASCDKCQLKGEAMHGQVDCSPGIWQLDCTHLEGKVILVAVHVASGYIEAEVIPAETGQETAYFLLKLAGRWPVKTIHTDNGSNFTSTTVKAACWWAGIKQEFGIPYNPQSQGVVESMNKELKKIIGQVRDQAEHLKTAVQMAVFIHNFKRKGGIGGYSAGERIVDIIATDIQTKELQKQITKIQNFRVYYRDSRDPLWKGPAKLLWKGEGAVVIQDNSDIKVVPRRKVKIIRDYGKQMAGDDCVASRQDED
Human immunodeficiency virus type 1 integrase (Human immunodeficiency virus 1), sequence (Q7ZJM1 as listed by the source): as the sequence (Q7ZJM1 whole entry) above

Regarding `CCOc1cc(/C=C2\SC(=S)N(C(C(=O)O)C(C)C)C2=O)ccc1OC` (stereo not given), the inhibition in data set [1] came out at 20%.
On to `COc1ccc(/C=C2\SC(=S)N(C(C(=O)O)C(C)C)C2=O)cc1` (stereo not given), for which the IC50 in data set [2] came out at 41.3 µM.
Turning to `COc1ccc(/C=C2\SC(=S)N(C(C)CC(=O)O)C2=O)cc1` (stereo not given), the inhibition in data set [1] amounted to 29%.
Turning to `COc1ccc2nc(/C=C3\SC(=S)N(C(C(=O)O)C(C)C)C3=O)ccc2c1` (stereo not given), the IC50 in data set [2] was found to be 15.8 µM.
As to `CCOc1cc(/C=C2\SC(=S)N(C(C(=O)O)C(C)C)C2=O)ccc1O` (stereo not given), the IC50 in data set [2] was 25 µM.
Consider `COc1ccc(/C=C2\SC(=S)N(CCC(=O)O)C2=O)cc1`, for which, in data set [1], the inhibition amounted to 66%. Besides, the IC50 in data set [2] is over 100 µM. In data set [3], the EC50 was 2410 nM. Further, the selectivity ratio in data set [4] was found to be 61.
With `CCC(C(=O)O)N1C(=O)/C(=C/c2ccc(OC)cc2)SC1=S` (stereo not given), in data set [1], the inhibition turned out to be 54%. Also, the concentration for half-maximal inhibition (IC50) in data set [2] is over 100 µM.
`CC(C)C(C(=O)O)N1C(=O)/C(=C/c2ccc(O)cc2)SC1=S` (stereo not given): the inhibition in data set [1] worked out at 77%. In addition, the 50% inhibitory concentration (IC50) in data set [2] was 43.7 µM.
With `COc1ccc(/C=C2\SC(=S)N(C(C(=O)O)C(C)C)C2=O)cc1OC` (stereo not given), in data set [1], the inhibition entry was “inactive”.
Regarding `COc1ccc(/C=C2\SC(=S)N(CC(=O)O)C2=O)cc1`, in data set [1], the inhibition was determined as 36%.
Still for that read-out and setting: the result for `COc1cc(/C=C2\SC(=S)N(C(C(=O)O)C(C)C)C2=O)ccc1O` (stereo not given) reads 43%; that for `COc1ccc(/C=C2\SC(=S)N(C(C)C(=O)O)C2=O)cc1` (stereo not given), 47%.
Turning to `CC(C)C(C(=O)O)N1C(=O)/C(=C/c2cccc3ccccc23)SC1=S` (stereo not given), the inhibition in data set [1] worked out at 89%. In data set [2], the IC50 is 18.7 µM.
With `CCOc1ccc(/C=C2\SC(=S)N(C(C(=O)O)C(C)C)C2=O)cc1OC` (stereo not given), in data set [1], the inhibition was 28%.
